Laboratory results: publication PMC9177960 (Nucleic Acids Research, 2022)

Assays:
[1] = target: T1, MurR/operator DNA complex (Escherichia coli, UniProt P77245); assay: EMSA of MurR with murR-murQ intergenic region DNA; type: biochemical; conditions: for effect on MurR-DNA binding at high concentration: EMSA, 1, 10, 20, 40 mM, effect of GlcNAc-6-P at 40 mM
T1 sequence (P77245 1-285): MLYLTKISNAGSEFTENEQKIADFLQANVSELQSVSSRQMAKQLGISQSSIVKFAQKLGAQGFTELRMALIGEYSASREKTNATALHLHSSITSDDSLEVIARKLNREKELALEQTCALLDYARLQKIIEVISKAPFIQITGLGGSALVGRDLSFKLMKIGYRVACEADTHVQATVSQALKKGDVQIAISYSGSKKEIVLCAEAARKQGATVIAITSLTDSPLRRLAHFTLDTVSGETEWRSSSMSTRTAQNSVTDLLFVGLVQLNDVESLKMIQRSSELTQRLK

[2] = tested on: MurR binding to the operator site; conditions: previous studies; cited from earlier work
[3] = target: T2, MurR (Escherichia coli, UniProt P77245); assay: ITC binding between MurR and ligands
T2 sequence (P77245 1-285): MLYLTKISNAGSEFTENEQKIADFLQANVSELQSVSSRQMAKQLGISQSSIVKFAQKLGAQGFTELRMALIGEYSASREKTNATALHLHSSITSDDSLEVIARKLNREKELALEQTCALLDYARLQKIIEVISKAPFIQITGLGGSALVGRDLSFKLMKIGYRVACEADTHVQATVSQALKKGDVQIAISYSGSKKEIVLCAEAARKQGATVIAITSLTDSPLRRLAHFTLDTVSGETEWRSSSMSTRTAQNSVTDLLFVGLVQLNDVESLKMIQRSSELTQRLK
Method in brief: (§1)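 MurR (wild type or point mutant) was expressed from pET28a in E. coli BL21(DE3), His6-tag removed with HRV3C, and gel-filtered. Protein at 50 µM in the cell; ligand at 500 µM in the syringe. Both were in 100 mM NaCl, 10 mM Tris-HCl pH 7.5, 1 mM DTT. Run at 25 °C, stirring 750 rpm, 120 s between injections. Data background-subtracted to give association constants; triplicate runs.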

[4] = tested on: mutant MurR proteins; assay: ITC binding of GlcNAc-6-P to mutant MurR proteins; set-up: species or system Escherichia coli; conditions: mutant proteins of Supplementary Figure S14A and B
Method in brief: as §1

[5] = tested on: mutant MurR proteins/promoter DNA complexes; assay: EMSA of mutant MurR proteins with promoter DNA; type: biochemical, Escherichia coli; conditions: all MurR proteins (WT and mutants) at the tested concentrations
[6] = tested on: MurR-controlled eGFP expression (pUC19-murR-eGFP); assay: CFPS eGFP fluorescent quantitation assay, WT MurR; type: biochemical, Escherichia coli; conditions: plasmid 5.8 nM, protein 1:100 molar ratio, different ligand concentrations
Method in brief: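 Reporter plasmid: T7 promoter, RBS, eGFP coding sequence and the murQ–murR intergenic region. MurR proteins were expressed in E. coli BL21(DE3) with an N-terminal His6 tag, which was cleaved off by HRV3C protease, then purified by size exclusion. In cell-free protein synthesis, 5.8 nM plasmid was mixed with protein at a 1:100 plasmid:protein molar ratio and graded MurNAc-6-P or GlcNAc-6-P. eGFP fluorescence was read on a real-time PCR instrument, in triplicate.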

[7] = target: the molecule itself; assay: SEC + AUC
[8] = target: the molecule itself; assay: crystal structure

## O=S(=O)([O-])[O-].[Na+].[Na+] [sodium sulfate]
[1]
  effect on MurR-DNA binding at high concentration: not affected

## CC(=O)N[C@@H]1[C@@H](O)[C@H](O)[C@@H](CO)O[C@H]1O [GlcNAc, N-acetylglucosamine]
[2]
  effect on MurR binding to the operator: no effect
[3]; ligand titrated into WT MurR
  interaction with MurR in ITC: no interaction

## CC(=O)N[C@H]1C(O)O[C@H](COP(=O)(O)O)[C@@H](O)[C@@H]1O (stereo partly shown) [GlcNAc-6-P, N-acetylglucosamine-6-phosphate]
[1]; EMSA, 200 nM MurR, ligand 1, 10, 100, 1000 μM
  relief of the retardation of DNA migration: negligible
[1]
  effect on MurR-DNA binding at high concentration: a certain portion of the DNA was dissociated from MurR
[4]
  association constant (Ka) values compared with WT MurR: Smaller
[5]
  sensitivity of MurR/DNA complexes to ligand: insensitive
[2]
  effect on MurR binding to the operator: no effect
[6]
  effect on eGFP fluorescence: made no visible difference
[3]
  Kd: 17.6 µM

## CC(=O)N[C@H]1C(O)O[C@H](CO)[C@@H](O)[C@@H]1O[C@H](C)C(=O)N[C@@H](C)C(=O)N[C@H](CCC(=O)O)C(N)=O (mixture of isomers) [muramyl dipeptide]
[2]
  effect on MurR binding to the operator: no effect

B1: full-length MurR (natural protein, Escherichia coli MG1655, UniProt P77245 1-285, looked up)
chain: MLYLTKISNAGSEFTENEQKIADFLQANVSELQSVSSRQMAKQLGISQSSIVKFAQKLGAQGFTELRMALIGEYSASREKTNATALHLHSSITSDDSLEVIARKLNREKELALEQTCALLDYARLQKIIEVISKAPFIQITGLGGSALVGRDLSFKLMKIGYRVACEADTHVQATVSQALKKGDVQIAISYSGSKKEIVLCAEAARKQGATVIAITSLTDSPLRRLAHFTLDTVSGETEWRSSSMSTRTAQNSVTDLLFVGLVQLNDVESLKMIQRSSELTQRLK
[7]
  stoichiometry N: 4

B2: truncated protein MurRT2 (D95 to K285) (domain or fragment, Escherichia coli MG1655, UniProt P77245 95-285, looked up)
chain: DDSLEVIARKLNREKELALEQTCALLDYARLQKIIEVISKAPFIQITGLGGSALVGRDLSFKLMKIGYRVACEADTHVQATVSQALKKGDVQIAISYSGSKKEIVLCAEAARKQGATVIAITSLTDSPLRRLAHFTLDTVSGETEWRSSSMSTRTAQNSVTDLLFVGLVQLNDVESLKMIQRSSELTQRLK
[8]
  binding result: binds
